Experimental data from paper PMC6570502 (Chembiochem : a European journal of chemical biology, 2019).
Residue numbers refer to the chain shown, from its start.

Tests used:
[1] = target: T1, KDM4A N198G mutant (Homo sapiens, UniProt O75164, N198G); experiment: MALDI demethylase assay, H3K9me3 substrate peptide, N198G mutant; type: biochemical
T1 sequence (O75164 1-1064 N198G): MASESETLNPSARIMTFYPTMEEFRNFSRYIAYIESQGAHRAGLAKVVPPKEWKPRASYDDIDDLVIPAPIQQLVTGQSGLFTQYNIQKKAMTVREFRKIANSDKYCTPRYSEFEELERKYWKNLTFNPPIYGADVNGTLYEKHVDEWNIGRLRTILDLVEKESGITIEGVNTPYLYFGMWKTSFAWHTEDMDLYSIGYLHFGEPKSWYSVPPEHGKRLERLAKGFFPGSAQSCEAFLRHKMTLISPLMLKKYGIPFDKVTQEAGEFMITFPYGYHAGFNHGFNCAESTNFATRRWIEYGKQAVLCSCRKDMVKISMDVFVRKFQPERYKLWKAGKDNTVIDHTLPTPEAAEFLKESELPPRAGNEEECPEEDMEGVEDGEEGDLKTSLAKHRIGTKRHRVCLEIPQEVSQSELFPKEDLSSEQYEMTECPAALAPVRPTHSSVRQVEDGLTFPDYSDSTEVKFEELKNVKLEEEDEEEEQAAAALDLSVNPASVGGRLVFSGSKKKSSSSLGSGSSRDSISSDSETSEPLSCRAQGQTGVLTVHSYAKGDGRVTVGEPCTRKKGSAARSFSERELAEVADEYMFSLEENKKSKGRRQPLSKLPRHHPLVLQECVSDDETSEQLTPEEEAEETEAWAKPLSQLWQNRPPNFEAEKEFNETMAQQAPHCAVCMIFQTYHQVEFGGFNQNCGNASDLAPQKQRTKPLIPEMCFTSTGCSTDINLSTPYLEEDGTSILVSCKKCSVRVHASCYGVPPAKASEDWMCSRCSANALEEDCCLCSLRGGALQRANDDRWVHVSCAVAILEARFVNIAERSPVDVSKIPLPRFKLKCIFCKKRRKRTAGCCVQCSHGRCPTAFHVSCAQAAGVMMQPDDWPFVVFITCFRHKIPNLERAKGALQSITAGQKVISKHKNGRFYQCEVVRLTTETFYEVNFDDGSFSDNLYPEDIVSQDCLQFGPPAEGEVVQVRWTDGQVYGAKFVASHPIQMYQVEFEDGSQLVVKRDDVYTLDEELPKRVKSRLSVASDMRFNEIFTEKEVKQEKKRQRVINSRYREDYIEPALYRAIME

[2] = target: T2, KDM4A S288A mutant (Homo sapiens, UniProt O75164, S288A); experiment: MALDI demethylase assay, H3K9me3 substrate peptide, S288A mutant; type: biochemical
T2 sequence (O75164 1-1064 S288A): T1 sequence (O75164 1-1064 N198G) with G198N, S288A
Procedure, shortened: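 KDM4A mutant demethylation of H3K9me3 peptide, read by MALDI-MS and expressed as % inhibition of demethylase activity, with wild type and the four active-site mutants run under the same conditions. The 2KG cofactor was cut from the 1 mM of the initial activity assay to 50 μM, about 3–4-fold above the enzymes' 2KG KM. KM came from an FDH/NAD+-coupled NADH fluorescence assay.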

[3] = scaffold test under the optimized assay conditions (50 μM 2KG), Figure S7
[4] = 100 μM compound, 50 μM 2KG, MALDI-MS

| Compound | inhibition of demethylase activity [1, 3] | inhibition of demethylase activity [2, 3] | inhibition of demethylase activity [1, 4] | inhibition of demethylase activity [2, 4] |
| --- | --- | --- | --- | --- |
| O=C(O)c1ccc(O)c2ncccc12 [IOX1, 5-carboxy-8-hydroxyquinone] | inhibited | inhibited | – | – |
| O=C(O)CNC(=O)C(=O)O [compound 2, N-oxalylglycine] | inhibited | inhibited | significantly inhibited | significantly inhibited |
